# Measurements from ChEMBL document CHEMBL5357045, “Development of pharmacophore models for AcrB protein and the identification of potential adjuvant candidates for overcoming efflux-mediated colistin resistance” (2024).
# The source made the active and inactive calls.
# Columns and labels:
# [1] = test system: Escherichia coli; assay: Antibacterial activity against Escherichia coli ATCC 35218; type: functional
# [2] = test system: Escherichia coli; assay: Antibacterial activity against Escherichia coli APEC_O2; type: functional
# [3] = test system: Escherichia coli; assay: Antibacterial activity against Escherichia coli; type: functional
# [4] = test system: Escherichia coli; assay: Antibacterial activity against Escherichia coli BW25113; type: functional
# [5] = test system: Klebsiella pneumoniae; assay: Antibacterial activity against Klebsiella pneumoniae UK48 incubated for 16 to 18 hrs by broth microdilution method; type: functional; settings: time 16-18 hrs
# How it was run: (§1)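 CLSI broth microdilution in cation-adjusted Mueller–Hinton broth, inoculum 5×10^5 CFU mL−1. Ranges tested: colistin 1024–2 μg mL−1, CCCP 80–1 μg mL−1, argatroban 1024–2 μg mL−1. Incubation is 37 °C for 16–18 h. Growth is visualized with triphenyl tetrazolium chloride, and the MIC is interpreted by CLSI breakpoint criteria.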
# [6] = test system: Morganella morganii; assay: Antibacterial activity against Morganella morganii UM869 incubated for 16 to 18 hrs by broth microdilution method; type: functional; settings: time 16-18 hrs; how it was run: as §1
# [7] = test system: Morganella morganii; assay: Antibacterial activity against Morganella morganii UM573 incubated for 16 to 18 hrs by broth microdilution method; type: functional; settings: time 16-18 hrs; how it was run: as §1
# [8] = test system: Klebsiella pneumoniae; assay: Synergistic antibacterial activity against Klebsiella pneumoniae UK48 in presence of colistin by checkerboard assay; type: functional
# How it was run: (§2)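 Checkerboard run in triplicate in cation-supplemented Mueller–Hinton broth. Colistin 512 to 1 µg mL−1 is crossed with argatroban 256 to 2 µg mL−1. Inoculum is ~5–6×10^5 CFU mL−1, incubated 37 °C for 24 h. ΣFIC = C_A/MIC_A + C_B/MIC_B, where C is each drug's concentration in combination at the MIC well.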
# [9] = test system: Morganella morganii; assay: Synergistic antibacterial activity against Morganella morganii UM869 in presence of colistin by checkerboard assay; type: functional; how it was run: as §2
# [10] = test system: Morganella morganii; assay: Synergistic antibacterial activity against Morganella morganii UM573 in presence of colistin by checkerboard assay; type: functional; how it was run: as §2
# [11] = test system: Klebsiella pneumoniae; assay: Antibacterial activity against Klebsiella pneumoniae UK48 assessed as efflux pump inhibition by measuring mean fluorescence intensity incubated for 30 mins by EtBr staining based assay; type: functional, organism-based
# How it was run: (§3)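 Isolates grown in LB broth and adjusted to 0.5 McFarland. Cultures with no drug, CCCP or test agent (fraction of each agent's MIC per isolate) were shaken 30 min at 37 °C, then swabbed cartwheel-style onto TSA plates containing EtBr 2.5 mg L⁻¹ and incubated 18 h at 37 °C. Swab fluorescence was imaged and mean intensity compared by Student's t-test. K. pneumoniae ATCC13882 and SDL79 served as controls.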
# [12] = test system: Morganella morganii; assay: Antibacterial activity against Morganella morganii UM573 assessed as efflux pump inhibition by measuring mean fluorescence intensity incubated for 30 mins by EtBr staining based assay; type: functional, organism-based; how it was run: as §3
# [13] = test system: Morganella morganii; assay: Antibacterial activity against Morganella morganii UM869 assessed as efflux pump inhibition by measuring mean fluorescence intensity incubated for 30 mins by EtBr staining based assay; type: functional, organism-based; how it was run: as §3
# [14] = test system: Klebsiella pneumoniae; assay: Bacteriostatic activity against Klebsiella pneumoniae UK48 incubated for 24 hrs by time-kill assay; type: functional, organism-based
# How it was run: (§4)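 Log-phase cultures (~5×10^6 CFU mL−1) in cation-adjusted Mueller–Hinton broth at 37 °C are given drugs alone or combined at ¼ MIC; untreated growth is the control. At 0, 4, 8, 12 and 24 h, samples are diluted […] in 0.7% NaCl, 100 µL is plated on Mueller–Hinton agar overnight at 37 °C, and colonies are counted. Three repeats, mean reported.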
# [15] = test system: Morganella morganii; assay: Bacteriostatic activity against Morganella morganii UM869 incubated for 24 hrs by time-kill assay; type: functional, organism-based; how it was run: as §4
# [16] = test system: Morganella morganii; assay: Bacteriostatic activity against Morganella morganii UM573 incubated for 24 hrs by time-kill assay; type: functional, organism-based; how it was run: as §4
# [17] = test system: Escherichia coli; assay: Antibacterial activity against Escherichia coli by broth dilution method; type: functional
# [18] = test system: Escherichia coli; assay: Antibacterial activity against Escherichia coli AG100A; type: functional
smiles,measurement,setting,value
C[C@H]1[C@@H](O)O[C@@H]2O[C@@]3(C)CC[C@H]4[C@H](C)CC[C@@H]1[C@@]24OO3 [ARTENIMOL],MIC,[1],1020 µg/mL
CN[C@H]1CC[C@@H](c2ccc(Cl)c(Cl)c2)c2ccccc21 [SERTRALINE],MIC,[2],32 µg/mL
O=c1c(-c2ccc(O)cc2)coc2cc(O)ccc12 [DAIDZEIN],MIC,[3],16 µg/mL
C[C@H]1[C@H](C)CC[C@]2(C(=O)O)CC[C@]3(C)C(=CC[C@@H]4[C@@]5(C)CC[C@H](O)C(C)(C)[C@@H]5CC[C@]43C)[C@H]12 [URSOLIC ACID],MIC,[3],50 µg/mL
CC(C)=CC[C@@H](O)C1=CC(=O)c2c(O)ccc(O)c2C1=O [SHIKONIN],MIC,[4],256 µg/mL
C[C@@H]1CNc2c(cccc2S(=O)(=O)N[C@@H](CCCNC(=N)N)C(=O)N2CC[C@@H](C)C[C@@H]2C(=O)O)C1,MIC,[5],≥ 512 µg/mL
same,MIC,[6],≥ 512 µg/mL
same,MIC,[7],≥ 512 µg/mL
same,MIC,[8],64 µg/mL
same,MIC,[9],128 µg/mL
same,MIC,[10],128 µg/mL
same,Activity,[11],Active
same,Activity,[12],Active
same,Activity,[13],Active
same,Activity,[14],inactive
same,Activity,[15],inactive
same,Activity,[16],inactive
CC[C@H]1OC(=O)[C@H](C)[C@@H](O[C@H]2C[C@@](C)(OC)[C@@H](O)[C@H](C)O2)[C@H](C)[C@@H](O[C@@H]2O[C@H](C)C[C@H](N(C)C)[C@H]2O)[C@](C)(O)C[C@@H](C)C(=O)[C@H](C)[C@@H](O)[C@]1(C)O [ERYTHROMYCIN],MIC,[3],367 µg/mL
O=c1c(O)c(-c2ccc(O)c(O)c2)oc2cc(O)cc(O)c12 [QUERCETIN],MIC,[4],1020 µg/mL
CC[n+]1c(-c2ccccc2)c2cc(N)ccc2c2ccc(N)cc21 [HOMIDIUM],MIC,[3],512 µg/mL
O=C(Cc1cccs1)N[C@@H]1C(=O)N2C(C(=O)O)=C(/C=C/c3ccc([N+](=O)[O-])cc3[N+](=O)[O-])CS[C@H]12 [NITROCEFIN],MIC,[3],1.9 µg/mL
O=C(Nc1ccccc1)c1ccccc1C(=O)Nc1ccccc1,MIC,[17],64 µg/mL
O=c1[nH]c2ccccc2n1C1CCN(CCCC(c2ccc(F)cc2)c2ccc(F)cc2)CC1 [PIMOZIDE],MIC,[3],92.3 µg/mL
Nc1ccnc2ccccc12 [QUINOLIN-4-AMINE],MIC,[17],14.4 µg/mL
CN(C)CCC=C1c2ccccc2CCc2ccccc21 [AMITRIPTYLINE],MIC,[4],444 µg/mL
CC(=O)NC[C@H]1CN(c2ccc(N3CCOCC3)c(F)c2)C(=O)O1 [LINEZOLID],MIC,[3],512 µg/mL
CC(Cc1ccc(O)c(O)c1)C(C)Cc1ccc(O)c(O)c1 (centres undefined) [NORDIHYDROGUAIARETIC ACID],MIC,[4],512 µg/mL
N#CC(C#N)=NNc1cccc(Cl)c1 [CARBONYL CYANIDE M-CHLOROPHENYLHYDRAZONE],MIC,[5],5 µg/mL
same,MIC,[6],20 µg/mL
same,MIC,[7],20 µg/mL
same,Activity,[11],Active
same,Activity,[12],Active
same,Activity,[13],Active
same,Activity,[14],Active
same,Activity,[15],Active
same,Activity,[16],Active
OC(c1cc(-c2ccc(C(F)(F)F)cc2)nc(C(F)(F)F)c1)C1CCCCN1 (centres undefined) [ENPIROLINE],MIC,[17],20.2 µg/mL
CN(C)CCCN1c2ccccc2Sc2ccc(Cl)cc21 [CHLORPROMAZINE],MIC,[4],256 µg/mL
CC1(C)Cc2c(C#N)c(SCCc3ccccc3)nc(N3CCOCC3)c2CO1,MIC,[3],4.05 µg/mL
CC(C)=CCC/C(C)=C/CO [GERANIOL],MIC,[18],64 µg/mL
O=c1c2cc(O)c(O)cc2oc2cc(O)c([C@@H]3O[C@H](CO)[C@@H](O)[C@H](O)[C@H]3O)c(O)c12 [MANGIFERIN],MIC,[4],512 µg/mL
Cc1onc(-c2ccccc2)c1C(=O)N[C@@H]1C(=O)N2[C@@H]1SC(C)(C)[C@@H]2C(=O)O [OXACILLIN],MIC,[3],1020 µg/mL
CC1=CC(=O)c2c(O)cccc2C1=O [PLUMBAGIN],MIC,[4],128 µg/mL
C[C@H]1[C@H](OC(=O)CCC(=O)O)O[C@@H]2O[C@@]3(C)CC[C@H]4[C@H](C)CC[C@@H]1[C@@]24OO3 [ARTESUNATE],MIC,[1],4100 µg/mL
